Bioassay records as filed in PubChem.
An excerpt weighted towards active compounds, which were near 3.9% of everything screened.
HCV core dimer – blocks dimerization of HCV core protein; 300,000 compounds, 0.33% hits; TR-FRET GST/Flag-core106 dimerization, 1536-well; AID 1899; inhibition, % at 5 µM;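 active = inhibition above the mean of all tested compounds plus 3 SD, set per screening campaign, cut at about 45% in these data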
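System: GST-tagged and Flag-tagged HCV core protein residues 1-106 / Input: core106 proteins, GST 13.5 nM and Flag 17 nM / Buffer or medium: KF-containing HEPES buffer, pH 7.45, DTT, CHAPS, BSA / Probe or stimulus: Eu-anti-GST and XL665-anti-Flag labelled anti-tag antibodies / Schedule: 4 h, 22.5 °C incubation / Technique: TR-FRET 671 and 617 nm emission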
NS3 helicase inh – inhibitors of Hepatitis C virus NS3 helicase | 290,000 compounds, 0.56% hits | NS3 helicase DNA unwinding, Cy5 molecular beacon fluorescence | inhibition, % at 10.9 µM;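 active = inhibition above the mean of all tested compounds plus 3 SD, set per campaign, cut at about 35% in these data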
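System: HCV NS3 helicase fragment; control set: DMSO and thioflavine S; technique: Cy5 fluorescence at 0 and 60 min, beacon hairpin quenching; reagent: beacon DNA duplex substrate plus ATP; replicates: singlicate; schedule: 1 h reaction at 25 °C, ATP-initiated; medium: MOPS buffer pH 6.5 with MgCl2, DTT, Tween20, BSA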
HSP90 refold inh – inhibitors of HSP90 luciferase refolding in rabbit reticulocyte lysate. luciferase refolding luminescence, 3 h. inhibition, % at 5.6 µM. 290,000 compounds, 0.91% hits. AID 1789;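 active = inhibition above the screen-wide mean plus 3 SD, computed separately per campaign, cut at about 16% in these data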;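 also: inhibitors lower the luminescence because luciferase stays unfolded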
DNA FID counter – counter-screen for HCV NS3 helicase inhibitors: DNA intercalator displacement. DNA fluorescent intercalator displacement, fluorescence. 290,000 compounds, 0.17% hits. inhibition, % at 7.9 µM; in the data active = inhibition above about 37%;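 also: higher means more ethidium bromide displaced from hairpin DNA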
HSF1 inhib – HSF1 inhibition | NIH3T3-HGL HSE-luciferase, MG132-induced, luminescence 8 h; hits give low values | activity change, negative = inhibition, % at 7.5 µM (by protocol) | 300,000 compounds, 0.77% hits;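 active = more than half of replicate wells show activity change below -50%, luminescence cut by over half; inconclusive = some wells, but at most half, below -50%; inactive = no replicate well below -50%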;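 also: luciferase reports HSF-1 transcriptional activity via heat shock element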
HSF-1 act – increases HSF-1 driven luciferase reporter signal. NIH3T3-HGL HSF-1 luciferase reporter, MG132, 8 h; 100% = twice DMSO control signal. activation, % at 9 µM. 300,000 compounds, 1.7% hits;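 active = mean replicate activation of at least 50% with a set share of replicates each reaching 50%; inconclusive = only one of those two conditions met; inactive = mean below 50% and too few replicates reaching it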
Numbers stand for hits; - = inactive; ? = inconclusive; . = no result shown.

SMILES | HCV core dimer | NS3 helicase inh | HSP90 refold inh | DNA FID counter | HSF1 inhib | HSF-1 act
CCC(c1nnnn1Cc1ccco1)N(Cc1ccccc1OC)Cc1cc2cc(C)ccc2[nH]c1=O (centres undefined) | - | - | - | - | - | 89
O=C(c1ccc2c(=O)n3c(nc2c1)CCCCC3)N1CCN(c2ccccc2)CC1 | - | - | - | - | - | -
CC(=O)c1cccc(NC(=O)c2cnn3ccccc23)c1 | - | - | - | - | - | -
Cc1cccc(CSc2nc3c(c(=O)[nH]2)CCCC3)c1 | - | - | - | - | - | -
COc1ccc(-n2c(=S)[nH]c3cc(C(=O)Nc4ccc(F)cc4)ccc3c2=O)c(OC)c1 | - | - | - | - | - | 87
COc1cccc(/C=N/n2c(SC)nnc2-c2ccccc2)c1O | - | - | - | - | - | -
CC(C)c1ccc(/C=C(\c2nc3ccccc3[nH]2)S(=O)(=O)c2ccccc2)cc1 | - | - | - | - | - | 102
CCOC(=O)c1c(NC(=O)c2csc(C)c2)sc(C(C)=O)c1C | . | - | - | - | . | .
Nc1nc(-c2cc3ccccc3o2)cs1 | - | - | - | - | - | 62.4
Oc1[nH]c(N=C2N=c3ccccc3=N2)c2ccccc12 | - | - | - | - | - | 288
COc1ccc(N/C(C)=C2/C(=O)C(=O)N(CCO)C2c2ccc([N+](=O)[O-])cc2)cc1 (centres undefined) | - | - | - | - | - | -
CC1(c2ccccc2)CC2CC(c3ccccc3)N1O2 (centres undefined) | - | - | - | - | - | 124
Cc1ccc2cccnc2c1NC(=S)NC(=O)c1ccccc1 | - | - | - | - | - | 137
Cc1c(OC(C)C(=O)N2C[C@H]3C[C@@H](C2)c2cccc(=O)n2C3)ccc2c3c(c(=O)oc12)CCCC3 (some centres undefined) | - | - | - | - | - | -
CCCC(=O)Nc1sc(C(=O)Nc2cccc(N)c2)c(C)c1C(=O)OC | - | - | - | - | -67 | -
O=C(CCl)N1N=C(c2ccco2)CC1c1cccs1 (centres undefined) | - | - | - | - | - | 55
Cc1ccc(C)c(NC(=O)COC(=O)COc2cccc3c2OC(C)(C)C3)c1 | - | . | . | . | - | -
S=C(Nc1ccc(Cl)c(Cl)c1)NC1CCCCC1 | - | - | - | - | - | -
CC(=O)NNc1nc2ccccc2s1 | - | - | - | - | - | -
CS(=O)(=O)c1ccc(Cl)c(NC(=O)COC(=O)CNC(=O)c2ccccc2)c1 | - | - | - | - | - | -
Cc1cccc(NC(=O)C(=O)NCCCc2ccccc2)c1 | - | - | - | - | - | 83
CC1CCC(NC(=O)C2CCC(CNS(=O)(=O)c3cccc4cccnc34)CC2)CC1 (centres undefined) | - | - | - | - | - | -
C[C@H]([C@H](O)c1ccccc1)N(C)C(=O)CN | - | - | - | - | - | -
c1ccc(-c2noc(-c3ccc4c(c3)OCO4)n2)nc1 | - | - | 41 | - | - | -
CCOC(=O)N1CCN(C(c2ccc(C)cc2)c2sc3nc(C)nn3c2O)CC1 (centres undefined) | - | . | . | . | - | -
SMILES | HCV core dimer | NS3 helicase inh | HSP90 refold inh | DNA FID counter | HSF1 inhib | HSF-1 act
CCOC(=O)Cc1csc(NC(=O)c2sc3nc4ccc(CC)cc4cc3c2N)n1 | - | - | - | - | -53.7 | -
COc1ccc([C@H]2/C=C\CN(S(=O)(=O)c3ccc4ccccc4c3)[C@@H](C)C(=O)N2Cc2ccc(F)cc2)cc1 | - | . | . | . | - | .
Clc1ccc(Cn2ncc3c(N4CCCCC4)ncnc32)cc1 | - | - | - | - | - | -
O=C(NCc1ccco1)C(c1ccccc1)N(Cc1cccnc1)C(=O)Cn1nnc2ccccc21 (centres undefined) | - | - | - | - | - | -
CCNC(=S)N(Cc1ccco1)Cc1cc2cc3c(cc2[nH]c1=O)OCCO3 | - | - | - | - | - | 62
CC1CCN(S(=O)(=O)c2ccc(NC(=O)Cc3cccs3)cc2)CC1 | 65 | - | - | - | - | -
O=C(/C=C/c1cccc([N+](=O)[O-])c1)n1cnc2ccccc21 | . | - | - | - | - | 231
Nc1nn(-c2cccc(F)n2)cc1-c1ccc(Cl)cc1 | . | - | - | - | - | 85
CN(C(=O)CSc1nc(N)c2c3c(sc2n1)CSC(C)(C)C3)c1ccccc1 | - | - | - | - | - | -
C/C(=C\c1ccc(N)cc1)c1nc2ccccc2[nH]1 | - | - | - | - | - | -
COc1ccc(C2Nc3ccccc3C(=O)N2Cc2ccco2)cc1COc1ccc(NC(C)=O)cc1 (centres undefined) | - | - | - | - | - | 58
Nc1nn(-c2cccc(F)n2)cc1-c1ccccc1 | . | - | - | - | - | 62
CCCn1nc(C(=O)NCCc2ccc(S(N)(=O)=O)cc2)c2ccccc2c1=O | - | - | - | - | - | -
Cc1ccccc1C(O)c1ccccn1 (centres undefined) | - | - | - | - | - | -
CCOC(=O)c1c(NC(=O)c2ccc(C)cc2)sc2c1CC(C)(C)NC2(C)C | - | - | - | - | - | -
Cc1ccc(S(=O)(=O)Nc2cccc3ncccc23)s1 | - | - | - | - | - | 108
Cc1ccc(SCC(=O)c2ccc(CC(=O)O)s2)cc1 | - | - | - | - | - | -
COc1ccccc1OCCC(=O)OCCN1C(=O)c2ccccc2C1=O | - | - | - | - | - | -
Cc1ccc(C(=O)NC(=S)Nc2cc(-c3nc4ccccc4s3)ccc2C)cc1 | - | - | - | - | - | 59.0
Cc1ccc(S(=O)(=O)Nc2ccc(N3CCOCC3)cc2)cc1C | - | - | - | - | - | -
O=[N+]([O-])c1ccc(Sc2cccc[n+]2[O-])c2nonc12 | . | - | 24 | - | - | .
Cc1csc(NC(=O)c2cc3c(s2)CCC3)n1 | - | - | - | - | - | 54
CCS(=O)(=O)c1ncc(Cl)c(C(=O)Nc2ccccc2OC)n1 | - | - | - | - | - | 490
Cc1cc(C(=O)COC(=O)c2ccc[nH]c2=O)c(C)n1-c1ccccc1 | - | - | - | - | - | -
CC(=Nc1ccc(C)cc1C)c1sc2ccccc2c1O | - | - | - | - | - | 53
SMILES | HCV core dimer | NS3 helicase inh | HSP90 refold inh | DNA FID counter | HSF1 inhib | HSF-1 act
Cn1c(=O)c2c(nc(Oc3cccc(O)c3)n2C)n(C)c1=O | - | - | - | - | -77 | -
Cc1cc(C(=O)CN2C(=O)c3ccccc3C2=O)c(C)n1Cc1cccs1 | - | - | - | - | - | -
CCN(Cc1ccccc1)c1ccc(/C=C(\C#N)c2ccccn2)cc1 | - | - | - | - | - | 103
O=C(Nc1cccc(F)c1)c1ccccc1 | - | - | - | - | - | -
COc1cc(/C=C/c2ccc3cccc(O)c3n2)cc(OC)c1OC | - | - | - | - | - | -
CN(C)C(CNC(=O)C1CCN(S(=O)(=O)c2ccccc2)CC1)c1ccccc1 (centres undefined) | - | - | - | - | - | -
COc1ccc(/C=N\NC(=O)c2sccc2C)cc1Cn1nc(C)cc1C | - | - | - | - | - | -
CC(=O)c1ccc(NC(=O)c2ccc([N+](=O)[O-])o2)cc1 | . | - | - | - | - | 91
COc1cccc(C(=O)CC(=O)C(=O)Nc2cc(OC)ccc2OC)c1 | - | - | - | - | - | -
c1ccc(-c2csc(Nc3ccccn3)n2)cc1 | - | - | - | - | - | 82
